High-throughput results (PubChem BioAssay)
PAFAH1B2 inh: PAFAH1B2 enzyme inhibitors, primary screen, biochemical, fluorescence polarization, human; 340,000 tested, 1.2% active; inhibition, % at 3.39 µM; recombinant PAFAH1B2, FP-rhodamine activity probe; Platelet-activating factor acetylhydrolase IB subunit alpha2 (Homo sapiens), P68402;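 active = inhibition above the mean of all tested compounds plus 3 SD, cut at about 24% in these data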;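 also: 0% = enzyme with DMSO and 100% = wells lacking PAFAH1B2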
PAFAH2 FP inh: PAFAH2 enzyme inhibitors, primary screen, biochemical, fluorescence polarization, human; Platelet-activating factor acetylhydrolase 2, cytoplasmic (Homo sapiens), Q99487; recombinant PAFAH2, FP-rhodamine activity probe; inhibition, % at 3.39 µM; 340,000 tested, 0.99% active; AID 492956, 2010;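 active = inhibition above the mean over all tested compounds plus 3 SD, cut at about 30% in these data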;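 also: inhibitors block probe labeling of enzyme so polarization drops; 0% = enzyme with DMSO and 100% = wells lacking PAFAH2 protein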
ASAP1 inh: inhibitors of human ASAP1 ArfGAP activity, primary screen, biochemical, fluorescence polarization. Arf-GAP with SH3 domain, ANK repeat and PH domain-containing protein 1 (Homo sapiens), …. ASAP1-stimulated ARF1 GTP hydrolysis, GDP FP detection. inhibition, % at 16.5 µM. 360,000 tested, 0.19% active. AID 624377, 2012; in the data active = inhibition above about 25%;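 also: 0% = vehicle with enzyme and substrate and 100% = no enzyme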
Target sequence (Q9ULH1 325-724 limits assumed): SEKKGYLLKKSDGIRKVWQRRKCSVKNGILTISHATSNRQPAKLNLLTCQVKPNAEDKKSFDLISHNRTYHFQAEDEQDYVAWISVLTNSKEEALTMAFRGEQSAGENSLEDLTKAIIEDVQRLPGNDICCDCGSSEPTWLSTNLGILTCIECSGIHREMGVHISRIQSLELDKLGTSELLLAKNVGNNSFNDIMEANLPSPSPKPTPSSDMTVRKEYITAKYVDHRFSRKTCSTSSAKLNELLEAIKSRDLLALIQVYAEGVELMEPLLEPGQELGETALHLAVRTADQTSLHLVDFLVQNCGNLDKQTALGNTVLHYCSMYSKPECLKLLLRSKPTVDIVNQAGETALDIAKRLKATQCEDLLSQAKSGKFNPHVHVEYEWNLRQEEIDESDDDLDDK
PAFAH1B3 FP inh: PAFAH1B3 enzyme inhibitors, primary screen, biochemical, fluorescence polarization, human; Platelet-activating factor acetylhydrolase IB subunit alpha1 (Homo sapiens), Q15102; recombinant PAFAH1B3, FP-rhodamine probe; inhibition, % at 3.39 µM; 340,000 tested, 0.28% active;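 active = inhibition above the screen-wide average of all tested compounds plus 3 SD, cut at about 25% in these data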;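 also: 0% = enzyme with DMSO only and 100% = wells lacking PAFAH1B3 protein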
pPAFAH inh: pPAFAH enzyme inhibitors, primary screen, biochemical, fluorescence polarization, human; 330,000 tested, 1.5% active; Platelet-activating factor acetylhydrolase (Homo sapiens), Q13093; inhibition, % at 3.39 µM; recombinant pPAFAH, FP-rhodamine probe fluorescence polarization;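 active = inhibition above the mean inhibition across the screen plus 3 SD, cut at about 25% in these data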;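 also: inhibitors block binding of the rhodamine activity-based probe so polarization drops; 0% = enzyme with DMSO and 100% = wells lacking pPAFAH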
ARFGAP1 inhibitor: inhibitors of rat ARFGAP1 GAP activity, primary screen, biochemical, fluorescence polarization, GDP tracer; inhibition, % at 16.5 µM; Arfgap1-stimulated ARF1 GTP hydrolysis, GDP FP detection; 360,000 tested, 0.26% active; AID 651572, 2012;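 active = inhibition above a per-plate limit, mean inhibition of low control wells plus 3 SD, cut at about 25% in these data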;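 also: 0% = DMSO wells with enzyme and 100% = wells lacking Arfgap1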
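Material: truncated rat Arfgap1 GAP domain; Incubation: compound-enzyme preincubation 20 min, reaction 120 min, detection 60 min, 25 °C; Read-out: percent inhibition of Arfgap1-stimulated GTP hydrolysis; Technique: FP, GDP Alexa 633 tracer displaced from anti-GDP antibody, 620/688 nm; Controls: No-Arfgap1 wells (100%) versus DMSO full-reaction wells (0%); Replication: single well per compound.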
pPAFAH FP conf: pPAFAH (PLA2G7) enzyme inhibitors, confirmation, biochemical, fluorescence polarization, human; shares compounds with pPAFAH inh; recombinant pPAFAH, FP-Rh probe fluorescence polarization; inhibition, % at 3.39 µM; 2,300 tested, 72% active;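 active = mean inhibition of the triplicate above the hit cutoff set for the earlier primary screen, cut at about 25% in these data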;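 also: 0% = enzyme with DMSO and 100% = wells lacking pPAFAH enzyme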
An asterisk follows results filed as active; / = no result shown; ! = not active in a repeat. This is a sample that favours compounds with a hit; in the whole collection about 2.7% have one here.

SMILES	PAFAH1B2 inh	PAFAH2 FP inh	ASAP1 inh	PAFAH1B3 FP inh	pPAFAH inh	ARFGAP1 inhibitor	pPAFAH FP conf
CC(C)(C)c1sc(N)nc1-c1ccccc1	27*	-9	0	4	9	-3	/
C=CCN=C(NC#N)SCC(=O)c1cccc(OC)c1	4	0	2	16	61*	-1	10
COc1cccc(C(=O)Nc2cc3c(cc2C(C)=O)OCCO3)c1	-2	6	4	2	-2	-5	/
Cc1ccc(S(=O)(=O)N2[C@@H](c3ccc(Cl)cc3)C(C(=O)OC(C)(C)C)=CC[C@H]2c2ccc(Cl)c(Cl)c2)cc1	/	/	-5	/	/	2	/
CCCCCCC[C@@H](C/C=C/CCC(=O)N(C)C/C(=C/Cl)C/C(=C\C(=O)N1C[C@H](O)CC1=O)OC)OC	5	2	6	5	41*	13	37*
COc1ccc(NC(=O)CN2CCN(S(=O)(=O)c3ccc(Br)cc3)CC2)c(OC)c1	20	-2	-6	0	3	4	/
O=C(Nc1cc(S(=O)(=O)N2CCOCC2)ccc1O)c1ccc(NS(=O)(=O)c2ccc(Cl)s2)cc1	7	2	21	-4	45*	-6	45*
O=[N+]([O-])c1ccc(Cl)cc1P(=O)(O)c1cc(Cl)ccc1[N+](=O)[O-]	2	3	-14	10	/	2	/
CCOC(=O)Cn1c(=O)oc2cc(S(=O)(=O)NCCCc3ccccc3)ccc21	10	3	9	7	4	3	/
CCOC(=O)C1=C(C)NC(SCC(N)=O)=C(C#N)C1c1cccs1 (stereo not drawn)	1	4	1	2	4	-6	/
O=C(Nc1ccccc1-c1nc2ccccc2[nH]1)c1ccc(S(=O)(=O)N2CCCCC2)cc1	-23	-50	5	-32	/	-5	/
Cc1ccc(OCCC(=O)OCC(=O)NC2CCCC2)cc1	0	-5	0	1	20	7	/
O=C(O)c1cc(-c2ccco2)nn1-c1cccc(Cl)c1	9	16	-4	12	40*	-4	16
Cc1ccc(NC(=O)c2cc3c(=O)oc4ccc(C)cc4c3s2)nc1	/	/	/	/	66*	/	6
CC(C)NC(=O)c1ccc(CSCc2ccccc2Cl)o1	7	7	-15	4	6	-12	/
COC(=O)c1cc(S(=O)(=O)N2CCC(C)CC2)ccc1F	20	-9	-5	6	0	-5	/
CCN(CC)S(=O)(=O)c1ccc(Cl)c(NC(=O)COC(=O)/C=C/c2ccc(O)c(OC)c2)c1	-3	75*	0	0	37*	-5	13
COC(=O)c1ccccc1NC(=O)c1ccc(-c2ccccc2F)o1	-1	-4	-10	-3	1	6	/
CCCCCn1c(SCC2CCCO2)nc2cc(C(=O)N3CCC(C(N)=O)CC3)ccc2c1=O (stereo not drawn)	3	-2	2	-4	42*	-3	23
CC(C)=CCc1c2c(c(O)c3c(=O)c4c(oc13)-c1cc(O)c(O)cc1OC4C=C(C)C)C=CC(C)(C)O2 (stereo not drawn)	/	/	/	/	37*	/	52*
O=C(O)Cc1c[nH]c2cccc(O)c12	12	9	-3	19	47*	6	9
Nc1ccc(F)c(CN2CCN(c3ncc(Cc4ccccc4)cn3)CC2)c1	/	/	10	/	/	-5	/
CCc1nc(Nc2ccc(N3CCN(C(C)=O)CC3)cc2)c2oc3ccccc3c2n1	1	6	-10	-2	42*	-2	33*
COc1ccc(CCn2c(C)cc(C(=O)CSc3nc(N)cc(=O)[nH]3)c2C)cc1	1	-4	5	-2	35*	0	31*
Cc1cc(C(=O)N/N=C2\CC(=O)c3ccccc32)c(C)n1-c1ccccc1	6	5	-1	5	31*	10	/
